Measurements taken from ChEMBL document CHEMBL4043093, “2-Oxo-3, 4-dihydropyrimido[4, 5-d]pyrimidinyl derivatives as new irreversible pan fibroblast growth factor receptor (FGFR) inhibitors” (Eur J Med Chem, 2017).

Legend:
[1] = tested on: Tyrosine-protein kinase ABL1 (Homo sapiens), P00519 [F317I]; test: Inhibition of human phosphorylated ABL1 F317I mutant (S229 to K512 residues) expressed in HEK293 cells assessed as residual activity at 1000 nM after 30 mins by Kinomescan method relative to control; assay type: cell-based
Method in brief: (§1)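 Single-point screen at a fixed 1 µM, run within a 456-kinase DiscoveRx KINOMEscan panel. Each kinase's read-out is Percent Control, i.e. signal relative to a control without compound. Hits were scored by a Percent Control < 35 cut-off, and an S(35) selectivity score was calculated across the non-mutant kinases.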

[2] = molecular target: Tyrosine-protein kinase ABL1 (Homo sapiens) (UniProt P00519); test: Inhibition of wild-type human phosphorylated ABL1 (S229 to K512 residues) expressed in HEK293 cells assessed as residual activity at 1000 nM after 30 mins by Kinomescan method relative to control; assay type: cell-based
[3] = molecular target: Activin receptor type-1 (Homo sapiens) (UniProt Q04771); test: Inhibition of wild-type human ACVR1 (C188 to C509 residues) expressed in Escherichia coli BL21 assessed as residual activity at 1000 nM after 30 mins by Kinomescan method relative to control; method in brief: as §1
[4] = molecular target: Cytoplasmic tyrosine-protein kinase BMX (Homo sapiens) (UniProt P51813); test: Inhibition of wild-type human full length BMX (M1 to H675 residues) expressed in Escherichia coli BL21 assessed as residual activity at 1000 nM after 30 mins by Kinomescan method relative to control; method in brief: as §1
Cytoplasmic tyrosine-protein kinase BMX (Homo sapiens), sequence (P51813 whole entry, the tested form may be a part): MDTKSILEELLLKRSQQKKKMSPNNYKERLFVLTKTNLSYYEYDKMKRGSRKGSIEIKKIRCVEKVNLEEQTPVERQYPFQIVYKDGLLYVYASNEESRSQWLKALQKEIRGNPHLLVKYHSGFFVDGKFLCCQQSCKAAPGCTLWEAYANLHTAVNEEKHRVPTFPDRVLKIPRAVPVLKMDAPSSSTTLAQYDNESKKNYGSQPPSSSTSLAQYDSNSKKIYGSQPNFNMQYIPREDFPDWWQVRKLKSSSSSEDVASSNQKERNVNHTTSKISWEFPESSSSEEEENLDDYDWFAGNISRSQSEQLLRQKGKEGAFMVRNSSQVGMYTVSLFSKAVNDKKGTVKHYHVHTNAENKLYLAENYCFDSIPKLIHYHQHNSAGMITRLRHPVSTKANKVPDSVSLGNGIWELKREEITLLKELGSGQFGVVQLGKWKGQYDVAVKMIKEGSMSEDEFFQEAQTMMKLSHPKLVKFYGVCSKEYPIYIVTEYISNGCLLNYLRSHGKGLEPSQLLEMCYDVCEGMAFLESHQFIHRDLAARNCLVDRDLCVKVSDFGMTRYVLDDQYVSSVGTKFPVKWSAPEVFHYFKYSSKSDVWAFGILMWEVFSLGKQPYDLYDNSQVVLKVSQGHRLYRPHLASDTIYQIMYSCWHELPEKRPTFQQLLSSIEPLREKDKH

[5] = molecular target: Serine/threonine-protein kinase BRSK1 (Homo sapiens) (UniProt Q8TDC3); test: Inhibition of wild-type human partial length BRSK1 (M1 to E754 residues) expressed in Escherichia coli BL21 assessed as residual activity at 1000 nM after 30 mins by Kinomescan method relative to control
[6] = molecular target: Calcium/calmodulin-dependent protein kinase type II subunit alpha (Homo sapiens) (UniProt Q9UQM7); test: Inhibition of wild-type human partial length CAMK2A (M1 to K328 residues) expressed in Escherichia coli BL21 assessed as residual activity at 1000 nM after 30 mins by Kinomescan method relative to control
[7] = molecular target: Cyclin-dependent kinase 8 (Homo sapiens) (UniProt P49336); test: Inhibition of wild-type human partial length CDK8 (M1 to T360 residues) expressed in Escherichia coli BL21 assessed as residual activity at 1000 nM after 30 mins by Kinomescan method relative to control
[8] = molecular target: Casein kinase I isoform epsilon (Homo sapiens) (UniProt P49674); test: Inhibition of wild-type human full length CSNK1E (M1 to K416 residues) expressed in Escherichia coli BL21 assessed as residual activity at 1000 nM after 30 mins by Kinomescan method relative to control; method in brief: as §1
Casein kinase I isoform epsilon (Homo sapiens), sequence (P49674 whole entry, looked up, the tested form may be a part, canonical isoform): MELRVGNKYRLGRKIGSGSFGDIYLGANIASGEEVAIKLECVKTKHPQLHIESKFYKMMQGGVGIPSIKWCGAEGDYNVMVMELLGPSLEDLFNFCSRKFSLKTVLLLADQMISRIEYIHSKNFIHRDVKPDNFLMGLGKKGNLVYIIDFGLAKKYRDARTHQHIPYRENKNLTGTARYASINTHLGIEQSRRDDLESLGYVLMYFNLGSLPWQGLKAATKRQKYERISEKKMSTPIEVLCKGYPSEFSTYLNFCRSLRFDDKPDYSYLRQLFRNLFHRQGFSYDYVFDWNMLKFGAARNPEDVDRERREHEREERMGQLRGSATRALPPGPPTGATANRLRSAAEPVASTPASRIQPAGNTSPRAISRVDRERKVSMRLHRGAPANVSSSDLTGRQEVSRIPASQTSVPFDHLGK

[9] = molecular target: Serine/threonine-protein kinase DCLK3 (Homo sapiens) (UniProt Q9C098); test: Inhibition of wild-type human partial length DCAMKL3 (E140 to V628 residues) expressed in Escherichia coli BL21 assessed as residual activity at 1000 nM after 30 mins by Kinomescan method relative to control
[10] = molecular target: Dual specificity tyrosine-phosphorylation-regulated kinase 1A (Homo sapiens) (UniProt Q13627); test: Inhibition of wild-type human partial length DYRK1A (H129 to S509 residues) expressed in HEK293 cells assessed as residual activity at 1000 nM after 30 mins by Kinomescan method relative to control; assay type: cell-based
[11] = molecular target: Ephrin type-B receptor 6 (Homo sapiens) (UniProt O15197); test: Inhibition of wild-type human partial length EPHB6 (Q634 to P948 residues) expressed in HEK293 cells assessed as residual activity at 1000 nM after 30 mins by Kinomescan method relative to control; assay type: cell-based
[12] = molecular target: Receptor-type tyrosine-protein kinase FLT3 (Homo sapiens) (UniProt P36888); test: Inhibition of wild-type human partial length autoinhibited FLT3 (H564 to Y969 residues) expressed in HEK293 cells assessed as residual activity at 1000 nM after 30 mins by Kinomescan method relative to control; assay type: cell-based
[13] = tested on: Mast/stem cell growth factor receptor Kit (Homo sapiens), P10721 [V559D,T670I]; test: Inhibition of human partial length KIT V559D/T670I double mutant (Y545 to D952 residues) expressed in Escherichia coli BL21 assessed as residual activity at 1000 nM after 30 mins by Kinomescan method relative to control
Method in brief: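 KINOMEscan binding panel of 456 kinases, with the test compound at a single concentration of 1 µM. Read-out is Percent Control.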

[14] = molecular target: Tyrosine-protein kinase Lck (Homo sapiens) (UniProt P06239); test: Inhibition of wild-type human partial length LCK (R207 to P509 residues) expressed in Escherichia coli BL21 assessed as residual activity at 1000 nM after 30 mins by Kinomescan method relative to control
Tyrosine-protein kinase Lck (Homo sapiens), sequence (P06239 2-509 limits assumed): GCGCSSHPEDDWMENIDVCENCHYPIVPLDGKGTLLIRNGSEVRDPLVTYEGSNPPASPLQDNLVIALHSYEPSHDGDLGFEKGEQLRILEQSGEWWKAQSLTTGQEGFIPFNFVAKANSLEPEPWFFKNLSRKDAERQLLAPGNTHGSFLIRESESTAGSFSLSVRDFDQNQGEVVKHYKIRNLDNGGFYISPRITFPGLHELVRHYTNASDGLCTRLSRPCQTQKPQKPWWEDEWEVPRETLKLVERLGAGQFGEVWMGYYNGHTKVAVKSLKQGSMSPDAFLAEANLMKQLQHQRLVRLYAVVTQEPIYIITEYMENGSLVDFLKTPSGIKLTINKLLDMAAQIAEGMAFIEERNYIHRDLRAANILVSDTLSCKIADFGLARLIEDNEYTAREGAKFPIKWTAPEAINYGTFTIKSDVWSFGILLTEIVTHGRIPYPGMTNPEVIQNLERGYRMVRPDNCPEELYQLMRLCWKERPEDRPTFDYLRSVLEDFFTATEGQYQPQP

[15] = molecular target: MAP kinase-activated protein kinase 2 (Homo sapiens) (UniProt P49137); test: Inhibition of wild-type human partial length MAPKAPK2 (V48 to D345 residues) expressed in Escherichia coli BL21 assessed as residual activity at 1000 nM after 30 mins by Kinomescan method relative to control
MAP kinase-activated protein kinase 2 (Homo sapiens), sequence (P49137 whole entry, looked up, the tested form may be a part): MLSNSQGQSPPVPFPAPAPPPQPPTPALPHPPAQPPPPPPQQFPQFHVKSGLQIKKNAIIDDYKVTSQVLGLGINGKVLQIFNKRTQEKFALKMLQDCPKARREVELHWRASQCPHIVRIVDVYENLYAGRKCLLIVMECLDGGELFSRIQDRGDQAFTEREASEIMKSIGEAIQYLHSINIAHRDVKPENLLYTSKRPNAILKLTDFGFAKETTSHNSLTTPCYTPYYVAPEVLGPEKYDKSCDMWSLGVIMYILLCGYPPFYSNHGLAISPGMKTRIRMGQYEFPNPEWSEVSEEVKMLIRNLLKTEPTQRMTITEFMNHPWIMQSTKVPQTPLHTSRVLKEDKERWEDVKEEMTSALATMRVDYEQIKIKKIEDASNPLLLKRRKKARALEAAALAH

[16] = molecular target: Serine/threonine-protein kinase MARK1 (Homo sapiens) (UniProt Q9P0L2); test: Inhibition of wild-type human partial length MARK1 (Q30 to T341 residues) expressed in Escherichia coli BL21 assessed as residual activity at 1000 nM after 30 mins by Kinomescan method relative to control
Serine/threonine-protein kinase MARK1 (Homo sapiens), sequence (Q9P0L2 whole entry, looked up, the tested form may be a part): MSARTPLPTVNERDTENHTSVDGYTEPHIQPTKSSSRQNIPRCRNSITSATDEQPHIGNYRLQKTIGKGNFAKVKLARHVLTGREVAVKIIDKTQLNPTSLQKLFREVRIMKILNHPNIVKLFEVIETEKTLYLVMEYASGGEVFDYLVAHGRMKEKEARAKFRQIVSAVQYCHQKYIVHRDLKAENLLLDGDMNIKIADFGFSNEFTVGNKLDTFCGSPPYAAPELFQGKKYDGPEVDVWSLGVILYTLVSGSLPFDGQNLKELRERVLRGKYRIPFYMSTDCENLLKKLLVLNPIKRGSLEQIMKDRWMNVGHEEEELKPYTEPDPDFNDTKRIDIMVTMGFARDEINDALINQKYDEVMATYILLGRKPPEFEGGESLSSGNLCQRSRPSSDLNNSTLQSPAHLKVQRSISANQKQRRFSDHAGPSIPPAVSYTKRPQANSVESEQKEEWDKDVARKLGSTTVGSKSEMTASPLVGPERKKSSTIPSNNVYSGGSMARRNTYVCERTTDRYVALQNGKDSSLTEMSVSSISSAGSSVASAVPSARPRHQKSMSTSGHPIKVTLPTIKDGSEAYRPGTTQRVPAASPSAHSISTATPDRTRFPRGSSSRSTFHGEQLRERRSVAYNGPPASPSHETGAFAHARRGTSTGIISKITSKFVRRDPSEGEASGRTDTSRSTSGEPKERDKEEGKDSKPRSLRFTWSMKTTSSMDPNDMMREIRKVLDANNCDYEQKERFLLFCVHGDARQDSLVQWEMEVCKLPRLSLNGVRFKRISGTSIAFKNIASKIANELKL

[17] = molecular target: Serine/threonine-protein kinase Nek10 (Homo sapiens) (UniProt Q6ZWH5); test: Inhibition of wild-type human partial length NEK10 (L488 to R809 residues) expressed in HEK293 cells assessed as residual activity at 1000 nM after 30 mins by Kinomescan method relative to control; assay type: cell-based
Serine/threonine-protein kinase Nek10 (Homo sapiens), sequence (Q6ZWH5 whole entry, the tested form may be a part, canonical isoform): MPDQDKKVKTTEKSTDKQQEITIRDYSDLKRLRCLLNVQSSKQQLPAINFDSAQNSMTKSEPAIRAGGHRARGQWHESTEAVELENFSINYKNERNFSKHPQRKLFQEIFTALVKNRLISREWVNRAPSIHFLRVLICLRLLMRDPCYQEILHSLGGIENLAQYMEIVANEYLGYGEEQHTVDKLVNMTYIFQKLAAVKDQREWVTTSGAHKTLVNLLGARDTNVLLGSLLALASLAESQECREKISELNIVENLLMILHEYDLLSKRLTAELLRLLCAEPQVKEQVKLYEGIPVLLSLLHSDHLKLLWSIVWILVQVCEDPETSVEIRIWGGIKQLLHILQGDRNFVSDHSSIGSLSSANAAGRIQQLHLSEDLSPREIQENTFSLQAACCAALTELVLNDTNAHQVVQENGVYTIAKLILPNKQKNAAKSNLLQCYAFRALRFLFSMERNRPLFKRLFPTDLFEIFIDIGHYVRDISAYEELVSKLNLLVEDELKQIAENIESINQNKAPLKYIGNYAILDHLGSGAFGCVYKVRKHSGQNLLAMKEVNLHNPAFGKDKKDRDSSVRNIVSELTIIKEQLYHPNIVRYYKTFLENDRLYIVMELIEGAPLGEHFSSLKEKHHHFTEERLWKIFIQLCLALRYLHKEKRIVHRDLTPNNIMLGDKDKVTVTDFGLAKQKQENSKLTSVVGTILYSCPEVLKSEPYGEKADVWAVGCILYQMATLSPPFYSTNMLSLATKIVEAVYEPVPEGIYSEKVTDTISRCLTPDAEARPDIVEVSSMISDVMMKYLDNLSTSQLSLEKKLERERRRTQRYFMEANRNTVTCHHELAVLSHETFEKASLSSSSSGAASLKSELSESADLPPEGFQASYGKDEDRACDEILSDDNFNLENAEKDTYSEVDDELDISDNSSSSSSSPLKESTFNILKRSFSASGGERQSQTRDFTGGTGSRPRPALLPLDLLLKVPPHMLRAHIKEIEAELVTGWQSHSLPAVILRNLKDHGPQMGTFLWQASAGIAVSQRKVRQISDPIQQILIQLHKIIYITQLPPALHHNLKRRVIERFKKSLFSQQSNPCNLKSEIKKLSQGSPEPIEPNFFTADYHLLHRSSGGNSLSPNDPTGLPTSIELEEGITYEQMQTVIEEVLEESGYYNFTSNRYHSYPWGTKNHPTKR

[18] = molecular target: Phosphatidylinositol 4,5-bisphosphate 3-kinase catalytic subunit gamma isoform (Homo sapiens) (UniProt P48736); test: Inhibition of wild-type human partial length PIK3CG (S144 to A1102 residues) expressed in HEK293 cells assessed as residual activity at 1000 nM after 30 mins by Kinomescan method relative to control; assay type: cell-based
[19] = molecular target: Protein kinase C delta type (Homo sapiens) (UniProt Q05655); test: Inhibition of wild-type human partial length PRKCD (Q328 to D676 residues) expressed in Escherichia coli BL21 assessed as residual activity at 1000 nM after 30 mins by Kinomescan method relative to control
Protein kinase C delta type (Homo sapiens), sequence (Q05655 whole entry, looked up, the tested form may be a part): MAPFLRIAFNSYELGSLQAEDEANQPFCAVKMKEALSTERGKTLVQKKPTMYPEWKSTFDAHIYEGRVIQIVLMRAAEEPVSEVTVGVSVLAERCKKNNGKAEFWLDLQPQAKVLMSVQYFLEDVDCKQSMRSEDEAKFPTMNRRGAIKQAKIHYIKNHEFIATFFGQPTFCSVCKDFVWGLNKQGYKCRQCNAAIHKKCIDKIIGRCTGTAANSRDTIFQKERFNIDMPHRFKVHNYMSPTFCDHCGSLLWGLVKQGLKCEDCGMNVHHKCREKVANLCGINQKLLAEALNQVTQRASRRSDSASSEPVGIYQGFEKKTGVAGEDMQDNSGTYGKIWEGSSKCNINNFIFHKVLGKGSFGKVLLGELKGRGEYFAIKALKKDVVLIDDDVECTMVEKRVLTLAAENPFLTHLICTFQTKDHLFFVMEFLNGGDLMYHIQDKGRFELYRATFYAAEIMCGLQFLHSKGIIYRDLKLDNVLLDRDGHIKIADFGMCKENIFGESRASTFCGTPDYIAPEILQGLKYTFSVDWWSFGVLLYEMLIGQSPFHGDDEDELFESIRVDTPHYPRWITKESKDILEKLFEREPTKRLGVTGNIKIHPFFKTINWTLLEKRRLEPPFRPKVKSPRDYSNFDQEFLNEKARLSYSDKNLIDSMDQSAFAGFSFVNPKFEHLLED

[20] = molecular target: Serine/threonine-protein kinase D3 (Homo sapiens) (UniProt O94806); test: Inhibition of wild-type human partial length PRKD3 (S543 to E863 residues) expressed in Escherichia coli BL21 assessed as residual activity at 1000 nM after 30 mins by Kinomescan method relative to control
[21] = molecular target: Ribosomal protein S6 kinase alpha-2 (Homo sapiens) (UniProt Q15349); test: Inhibition of wild-type human partial length N-terminal RSK2 kinase domain 1 (M1 to D394 residues) expressed in HEK293 cells assessed as residual activity at 1000 nM after 30 mins by Kinomescan method relative to control; assay type: cell-based

## COc1cc(OC)c(Cl)c(N2Cc3cnc(Nc4ccc(F)cc4)nc3N(C3CCN(C(=O)/C=C/CN(C)C)CC3)C2=O)c1Cl
[1]
  Activity: 99%
[2]
  Activity: 37%
[3]
  Activity: 100%
[4]
  Activity: 99%
[5]
  Activity: 100%
[6]
  Activity: 100%
[7]
  Activity: 85%
[8]
  Activity: 100%
[9]
  Activity: 81%
[10]
  Activity: 98%
[11]
  Activity: 67%
[12]
  Activity: 100%
[13]
  Activity: 82%
[14]
  Activity: 1.5%
[15]
  Activity: 99%
[16]
  Activity: 99%
[17]
  Activity: 86%
[18]
  Activity: 100%
[19]
  Activity: 93%
[20]
  Activity: 100%
[21]
  Activity: 89%
